Source: PubChem BioAssay (Broad Institute)
Xi reactivation: X-chromosome reactivation activator | XiGFP mouse fibroblasts, % GFP-positive cells imaging, 3 d; cells co-treated with 5-aza-dC sensitizer; scaled so ellipticine positive control = 100% | activation, % at 7.58 µM | hit rate 0.055% among 360,000 | AID 743238;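 active = mean normalized replicate activation at least 10% and every replicate at or above 10%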;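 note: 0% = median of on-plate neutral control wells and 100% = ellipticine 6 µM median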
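Assay system – SV40-immortalized XiGFP fibroblast cells, line 68-5-11 · Buffer or medium – DMEM supplemented with 5-aza-dC as sensitizing agent · Dosing – one concentration, pinned · Benchmarks – positive control ellipticine, 6 µM final · Times – 3 days compound exposure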
MLL AF4-AF9 inh: MLL-AF4/AF9 protein interaction inhibition. AID 651704. hit rate 0.47% among 350,000. AlphaScreen, biotin-AF4 peptide binding to FLAG-AF9. inhibition, % at 10 µM;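 active = every replicate reaching a set inhibition limit, whatever the replicate mean, cut at about 25% in these data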;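 note: 0% = plate neutral control median and 100% = total signal loss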
Target sequence (P42568 whole entry, looked up): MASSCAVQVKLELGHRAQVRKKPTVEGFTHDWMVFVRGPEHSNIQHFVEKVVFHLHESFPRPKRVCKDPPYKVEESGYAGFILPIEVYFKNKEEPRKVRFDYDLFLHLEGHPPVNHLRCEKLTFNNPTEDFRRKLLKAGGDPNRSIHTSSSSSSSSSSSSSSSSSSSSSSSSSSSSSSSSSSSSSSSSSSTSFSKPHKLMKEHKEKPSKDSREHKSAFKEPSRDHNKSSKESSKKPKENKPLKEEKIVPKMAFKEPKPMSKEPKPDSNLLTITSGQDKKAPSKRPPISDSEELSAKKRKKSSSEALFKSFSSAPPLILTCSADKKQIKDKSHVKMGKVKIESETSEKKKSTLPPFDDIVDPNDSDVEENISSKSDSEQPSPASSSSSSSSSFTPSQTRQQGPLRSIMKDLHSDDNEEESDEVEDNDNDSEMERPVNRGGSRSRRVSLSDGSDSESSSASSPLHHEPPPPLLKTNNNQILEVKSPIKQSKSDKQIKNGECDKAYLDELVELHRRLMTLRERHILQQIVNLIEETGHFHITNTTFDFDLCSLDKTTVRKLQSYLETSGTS
PAX8 inh HTS: PAX8 transcriptional activity inhibition. RMG-I TPO-luciferase reporter, SteadyGlo, 24 h. inhibition, % at 12.6 µM. hit rate 1.2% among 360,000. AID 652154;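 active = mean replicate inhibition at least 60% with every replicate also reaching 60%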;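 note: luciferase light reporting Pax8 driven TPO promoter activity; plate controls were median of neutral control wells for no effect and mitoxantrone controls for full effect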
INS-1E GSIS act: GLuc luminescence reporter in INS-1E cells, primary screen for activators of glucose-dependent secretion of insulin. INS-1E GLuc reporter insulin secretion, 2-3 h. activation, % at 16.6 µM. hit rate 0.61% among 370,000;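 active = lowest replicate activation of at least 40%, so every replicate reaches that level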;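 note: 0% = median of neutral control wells and 100% = median of IBMX positive control wells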
EWS-Fli inh: blocks EWS/Fli oncoprotein-driven transcription | A673 NR0B1-luciferase reporter, viability-normalised | inhibition, % at 12.6 µM | hit rate 0.67% among 350,000 | AID 651661;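 active = mean inhibition of at least 50% after viability correction, with every replicate also passing that limit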;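 note: firefly luciferase signal divided by Alamar Blue viability fluorescence both relative to DMSO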
PGC1a acetyl inh: PGC1a acetylation modulation, inhibitor mode | hit rate 0.17% among 350,000 | AID 651687 | inhibition, % at 15.6 µM | U2OS PGC1a acetylation, AlphaScreen anti-acetyl-lysine; with virally co-expressed GCN5 acetyltransferase;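 active = every replicate shows inhibition of at least 40%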;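 note: 0% = neutral control wells and 100% = positive control wells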
Starred values were filed as active, the others as inactive; · = no result given. Sampled rows, rich in hits. Any-hit rate of the full collection: about 2.1%.

SMILES	Xi reactivation	MLL AF4-AF9 inh	PAX8 inh HTS	INS-1E GSIS act	EWS-Fli inh	PGC1a acetyl inh
COc1cc2c(cc1OC)C(c1cccc([N+](=O)[O-])c1)NC(=O)C2 (centres undefined)	0	-3	2	70*	4	-1
CCCCOc1ccc(C2(C)NC(=O)NC2=O)cc1 (centres undefined)	0	2	18	-8	20	6
C[C@@H]1CN([C@H](C)CO)C(=O)c2cc(NC(=O)Nc3ccc(C(F)(F)F)cc3)ccc2O[C@@H](C)CCCCO[C@@H]1CN(C)C(=O)Cc1ccccc1	0	-4	72*	14	-4	·
CC1CCN(S(=O)(=O)c2ccc(NC(=O)c3ccncc3)cc2)CC1	0	0	17	4	32	5
COc1cc(/C=C/C(=O)c2ccc([N+](=O)[O-])o2)ccc1O	21*	3	59	-31	55*	·
COc1ccc(/C(C)=N/Nc2nc3ccccc3n3cnnc23)cc1OC	0	-1	-11	44*	-30	·
CCCCCCN1C[C@H](n2cc(C3CC3)nn2)[C@@H](O)C[C@@H]1c1ccc(C)cc1	0	2	-16	274*	-17	4
Cc1ccc(S(=O)(=O)Nc2ccc3c(c2)C(=O)N([C@H](C)CO)C[C@H](C)[C@@H](CN(C)C(=O)c2ccncc2)OCCCC[C@H](C)O3)cc1	0	·	-13	11	-14	1
CC(=O)N1N=C(c2ccc(Br)cc2)OC1(C)CC(=O)Nc1ccccc1 (centres undefined)	0	·	-10	57*	·	·
Cc1ccc(-n2nc3ccc(NC(=O)/C=C/c4ccco4)cc3n2)cc1	0	-7	68*	·	-12	·
O=C(N/N=C/c1cc(O)ccc1Br)c1cccnc1	0	3	72*	5	10	·
Nc1nc2ncc(CNc3ccc(C(=O)N[C@@H](CCC(=O)O)C(=O)O)cc3)nc2c(=O)[nH]1	·	2	·	·	0	1
Cc1ccc(NC2c3ncccc3C(=O)N2C2CCCCC2)cc1C (centres undefined)	·	·	·	·	·	-2
O=C(Cn1ncc(Cl)c(Cl)c1=O)c1ccc(Cl)cc1	·	·	33	·	·	85*
C[C@@H]1CN([C@H](C)CO)C(=O)c2cccc(NC(=O)c3cnccn3)c2O[C@@H]1CN(C)C(=O)NC1CCCCC1	0	·	-20	3	-6	-2
COc1cc(/C=C/C(=O)N2CCC=CC2=O)cc(OC)c1OC	1	-2	105*	·	70*	·
C[C@H]1CN([C@@H](C)CO)C(=O)c2cccc(NC(=O)CCCCCC(=O)Nc3ccccc3N)c2O[C@H]1CN(C)Cc1ccc(C(F)(F)F)cc1	-1	-2	46	14	2	-4
C[C@@H]1CN([C@@H](C)CO)C(=O)c2cc(NS(=O)(=O)c3ccc(Cl)cc3)ccc2O[C@@H](C)CCCCO[C@H]1CN(C)CC1CCCCC1	1	·	19	-32	12	-15
C[C@@H]1CN([C@H](C)CO)C(=O)c2cccc(NC(=O)C3CCOCC3)c2O[C@@H]1CN(C)C(=O)Nc1ccc2c(c1)OCO2	0	-7	9	3	-5	0
O=C(Nc1nc(-c2ccccn2)cs1)c1ccc([N+](=O)[O-])o1	0	-10	80*	-5	0	-11
Cc1cccc(C)c1Nc1c(-c2ccccn2)nc2ccccn12	3	·	31	6	47	2
COc1ccc(S(=O)(=O)Nc2ccc3c(c2)C(=O)N([C@@H](C)CO)C[C@@H](C)[C@H](CN(C)S(=O)(=O)c2cccs2)OCCCC[C@H](C)O3)cc1	0	0	-17	11	10	-24
COc1ccc2c3c([nH]c2c1)[C@H](CO)N(Cc1ccccc1)CC31CN(S(=O)(=O)c2ccc(C)cc2)C1	0	2	·	7	-14	0
